Experimental data: article PMC9035732 (Photoacoustics, 2022)

Legend:
[1] = tested on: orthotopic human HCC xenograft tumors (SK-Hep1); test: In vivo photoacoustic imaging of orthotopic human HCC xenograft tumors; set-up: species or system mouse; conditions: intravenous, peptide 300 μM in 200 μL PBS; ICG 2.46 mg/kg; λex = 774 nm
Procedure, shortened: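 Mice were female athymic nude mice bearing orthotopic SK-Hep1 tumors, which were first established subcutaneously in the flank. IRDye800-labeled target or control peptide was given i.v. in 200 µL PBS. Blocking groups got unlabeled peptide injected beforehand, and ICG 2.46 mg/kg i.v. served as comparator. 3D photoacoustic images (excitation 774 nm) were taken before and at 0.5, 1, 1.5, 1.75, 2, 4 and 24 h. Intensity came from 2D maximum-intensity projections, with pre-injection images as background, and was expressed as tumor/background ratio.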

[2] = tested on: orthotopic human HCC xenograft tumors (SK-Hep1); format: in vivo, mouse; conditions: 1.75 h post-injection, mean±SD, n = 8 mice per group; λex = 785 nm
Procedure, shortened: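 Tumors were orthotopic SK-Hep1 xenografts in female athymic nude mice; the cells were first grown subcutaneously in the hind flank. Mice received IRDye800-labeled target or control peptide i.v. Other groups were pre-blocked with unlabeled peptide or given ICG. Paired white-light and fluorescence laparoscopic images were taken at 1.75 h post-injection. Ultrasound and MR confirmed tumor location.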

time of peak photoacoustic intensity in tumor post-injection [1]: not observed within 24 h
SMILES: CC1(C)C(/C=C/C=C/C=C/C=C2\N(CCCCS(=O)(=O)O)c3ccc4ccccc4c3C2(C)C)=[N+](CCCCS(=O)(=O)[O-])c2ccc3ccccc3c21 [ICG, Indocyanine green]
mean T/B ratio, laparoscopic fluorescence imaging [2]: 0.87 ± 0.2
